NOD2-RIPK2 inh – inhibitors of human NOD2-RIPK2 interaction | inhibition, % at 4.98 µM | actives 0.38% (n = 360,000) | O43353 | AID 624267 | CHO BLA complementation NOD2-RIPK2, CCF4 ratio; in the data active = inhibition above about 21%;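 also: 0% = vehicle only and 100% = reference blocker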
CHOP inh – CHOP inhibition in unfolded protein response | CHO-K1 CHOP-promoter luciferase, tunicamycin-induced, 15-18 h | inhibition, % at 10 µM | actives 3.8% (n = 220,000) | AID 2732;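 active = compounds that reduced the stress-induced luciferase reporter signal by more than about 70% of percent inhibition, limit read from the data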;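 also: 0% = tunicamycin plus vehicle and 100% = wells without tunicamycin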
XBP1 UPR activ – adaptive UPR (XBP1) activation; CHO-XBP1 luciferase reporter, IRE1-XBP1 UPR activation, luminescence; percent of tunicamycin response, DMSO as zero; activation, % at 20 µM; actives 0.33% (n = 330,000);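 active = versus positive control, 20 µM dose yields 30% or more activation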;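 also: 100% = tunicamycin at 10 µg/mL and 0% = DMSO only wells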
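Material: CHO cell line with stable XBP1 luciferase reporter; buffer or medium: F12 medium containing 10% fetal bovine serum; compound: single point, 20 µM final compound, 1% DMSO; incubation: 6 h treatment, 37 °C; measured by: glow luminescence from Steady-Glo reagent; evaluation: activation, % of tunicamycin; control set: tunicamycin high, DMSO low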
TLR4-MyD88 BLA – inhibitors of human TLR4-MyD88 binding | HeLa CL3-4 TLR4/MyD88 BLA complementation, FRET ratio | inhibition, % at 8.4 µM | actives 0.18% (n = 200,000) | AID 861; in the data active = inhibition above about 25%;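 also: 0% = vehicle and 100% = reference inhibitor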
Target sequence (O00206 whole entry, looked up): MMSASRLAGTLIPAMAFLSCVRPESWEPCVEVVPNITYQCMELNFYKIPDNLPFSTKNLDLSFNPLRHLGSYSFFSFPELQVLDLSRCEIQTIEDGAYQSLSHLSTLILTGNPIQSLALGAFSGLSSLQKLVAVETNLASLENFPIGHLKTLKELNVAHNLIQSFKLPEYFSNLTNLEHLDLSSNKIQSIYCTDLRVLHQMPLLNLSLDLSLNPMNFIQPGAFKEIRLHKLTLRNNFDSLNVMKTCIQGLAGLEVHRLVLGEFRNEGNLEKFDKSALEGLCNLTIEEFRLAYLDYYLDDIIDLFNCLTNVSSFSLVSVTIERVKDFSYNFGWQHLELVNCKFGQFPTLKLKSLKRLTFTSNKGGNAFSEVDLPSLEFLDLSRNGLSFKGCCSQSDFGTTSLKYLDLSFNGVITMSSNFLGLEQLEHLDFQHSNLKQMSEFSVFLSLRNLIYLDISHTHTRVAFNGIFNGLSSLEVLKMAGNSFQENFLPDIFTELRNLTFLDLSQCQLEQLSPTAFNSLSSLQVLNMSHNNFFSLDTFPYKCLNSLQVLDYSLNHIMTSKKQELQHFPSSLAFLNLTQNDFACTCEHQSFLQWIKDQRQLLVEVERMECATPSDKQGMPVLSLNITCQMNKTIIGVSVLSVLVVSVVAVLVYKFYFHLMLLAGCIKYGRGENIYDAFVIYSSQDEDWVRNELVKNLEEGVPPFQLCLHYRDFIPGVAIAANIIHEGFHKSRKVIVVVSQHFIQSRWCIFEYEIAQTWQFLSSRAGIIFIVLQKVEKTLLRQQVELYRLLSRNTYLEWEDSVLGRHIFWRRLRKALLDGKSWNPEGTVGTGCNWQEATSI
Target sequence (Q99836 whole entry, looked up): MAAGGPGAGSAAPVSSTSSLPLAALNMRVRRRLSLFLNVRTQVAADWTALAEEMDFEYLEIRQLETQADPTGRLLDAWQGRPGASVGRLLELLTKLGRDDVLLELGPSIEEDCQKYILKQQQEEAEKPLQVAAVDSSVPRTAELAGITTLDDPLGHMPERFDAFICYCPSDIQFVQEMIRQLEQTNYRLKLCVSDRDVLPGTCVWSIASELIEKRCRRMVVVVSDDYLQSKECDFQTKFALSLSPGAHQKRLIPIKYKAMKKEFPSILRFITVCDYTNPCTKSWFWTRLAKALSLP
UPR CHOP act – apoptotic UPR (CHOP) activation. CHO-CHOP luciferase reporter, luminescence; percent of tunicamycin response over DMSO baseline. activation, % at 10 µM. actives 0.34% (n = 330,000);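 active = at 10 µM dose, activation of 40% or more, normalized to positive control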;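 also: 100% = tunicamycin at 10 µg/mL and 0% = DMSO alone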
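System: CHO-CHOP luciferase reporter cell line; amount: 500 cells/well; buffer or medium: F12 medium containing 10% fetal bovine serum; incubation: 6 h compound exposure at 37 °C after overnight seeding; measured by: luciferase luminescence after 10 min with Steady-Glo reagent; evaluation: % reporter activation, DMSO baseline versus tunicamycin full activation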
TLR9-MyD88 inh – inhibitors of human TLR9-MyD88 binding; inhibition, % at 4.98 µM; Q9NR96+Q99836; CHO BLA complementation TLR9-MyD88, CCF4 FRET ratio; actives 0.21% (n = 340,000);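 active = inhibition above the mean over all tested compounds plus 3 SD, cut at about 21% in these data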;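 also: 0% = DMSO only wells and 100% = clavulanate BLA inhibitor control wells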
* = called active by the depositor; x = no result given. This excerpt belongs to a sample that is enriched for hits.

SMILES	NOD2-RIPK2 inh	CHOP inh	XBP1 UPR activ	TLR4-MyD88 BLA	UPR CHOP act	TLR9-MyD88 inh
O=C(Nc1ccncc1)c1c(F)c(F)c(F)c(F)c1F	0	x	-2	x	-2	-3
C=CCOc1c(CNc2nccs2)cccc1OCC	-5	41	0	-2	-1	1
CN(C(=O)c1ccc(NC(=O)Cc2ccc(NC(=O)C3CCCN(C(=O)C4CC4)C3)cc2)cc1)C1CC1 (stereo not drawn)	-11	x	-2	x	2	-2
Cn1c(=O)c2c(nc(N3CCN(c4ccc([N+](=O)[O-])cc4)CC3)n2C)n(C)c1=O	-4	-8	-1	x	-1	x
COc1cccc(NC(=O)c2cccc(S(=O)(=O)N3CCN(Cc4ccccc4)CC3)c2)c1	-16	x	-2	x	2	-8
CC(=O)c1ccc(NC(=O)CN2C(=O)/C(=C/C=C/c3ccccc3)SC2=S)cc1	2	74*	0	-5	1	-10
Cc1cc(C)n(-c2ccc(NC(=O)C3CCN(Cc4ccccn4)CC3)cc2)n1	-16	x	3	x	2	8
Nc1nc(NCc2ccco2)nc(Nc2ccccc2)c1[N+](=O)[O-]	-10	20	2	x	-2	3
Cc1ccc(NC(=O)CSC2=NN3CCCC(=O)N=C3S2)cc1Cl	2	x	-4	x	-1	-3
O=[N+]([O-])c1ccc(C(=S)N2CCN(c3ccc(F)cc3)CC2)cc1	-15	7	25	-6	-1	4
CC(C)[C@@H]1CC[C@@H](C)C[C@H]1OC(=O)C[n+]1cc(-c2ccc(Cl)cc2)n2c1CCCCC2	-15	10	5	x	-1	-5
CCOc1ccc(-c2cc(CCCC(=O)N3CCN(c4ccc(OC)cc4)CC3)no2)cc1	6	94*	-5	-7	0	6
O=C(Cc1ccccc1F)Nc1nc(-c2ccc(F)c(F)c2)cs1	-3	x	1	x	6	3
CN(C)CCN1CCN(C2CN(Cc3cn(Cc4ccccc4)nn3)S(=O)(=O)C2)CC1 (stereo not drawn)	-5	x	x	x	x	x
Cc1cc(S(=O)(=O)NCC(c2ccccc2)c2ccccc2)ccc1-n1cnnn1	3	70*	-4	-9	-1	11
Cc1ccccc1OCC(=O)NC(=S)Nc1ccc(S(=O)(=O)NC2CCCCC2)cc1	-6	77*	-4	-10	-2	1
O=C1C2C3C=CC(CC3)C2C(=O)N1/N=C/c1ccc(O)cc1 (stereo not drawn)	-3	30	-1	10	0	-2
CCOc1cc(S(=O)(=O)NC2CCCCCC2)ccc1F	5	76*	-2	0	-1	0
CC(=O)N1c2ccc3ccccc3c2C(C)CC12CCCCC2 (stereo not drawn)	0	70*	3	-2	1	-3
COCCCNC(=O)c1cn(CC(C)C)c(=O)c2c1c1ccccc1n2C	8	15	2	3	-1	-3
Cc1cc(-c2csc(N)n2)c(C)n1CCc1ccccc1	-6	81*	-2	-4	-6	1
COc1cc([N+](=O)[O-])ccc1NC(=S)Nc1cc(C(=O)OC(C)C)cc(C(=O)OC(C)C)c1	3	85*	0	6	15	3
O=c1[nH]c2ccc(Br)cc2c(-c2ccccc2)c1N1CCOCC1	0	77*	-1	-4	2	15
CCCCN(CCCNC(=S)NCCCc1cnc[nH]1)c1ccc(Br)cn1	2	x	x	x	x	x
CCC(=O)N1CCN(c2ccccc2NC(=O)COc2cc(C)ccc2C(C)C)CC1	3	77*	-1	0	3	-15
CC(=O)Nc1ccc2nc(NC(=O)c3ccco3)sc2c1	-2	x	-4	x	3	-3
CC1CC2(CCCCC2)Nc2ccc3ccccc3c21 (stereo not drawn)	-5	-23	4	-8	-2	-3
CCCn1c(C(=O)OC)cc2c1ccn2-c1ccc(F)cc1	4	71*	3	-17	3	-3

Compound activity from PubChem BioAssay.
